In PubChem BioAssay:
Calls of active or inactive are those of the source. Rule as the data show it, unless noted: active = inhibition above about 31%; inactive = the rest.

Columns and labels:
[1] = HUVEC growth inhibition – cell-based, human, primary screen (AID 575;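 active = viability at or below 30% in both replicate assays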;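 also: 100% = median of untreated cell wells with 0.1% DMSO on each plate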); details: HUVEC proliferation, CellTiter-Glo luminescence, 72 h; at 10 µM; stronger effect = lower value
How it was run: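 Material: primary human umbilical vein endothelial cells / Schedule: 72 h exposure, 37 °C, 5% CO2, 30 min RT equilibration / Signal: ATP-based CellTiter-Glo luminescent read / Read-out basis: percent of median DMSO-control luminescence / Control set: 32 DMSO-only cell-control wells (high), 32 MePR drug-control wells (low) per plate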

[2] = growth inhibitors of H69AR lung tumor, primary screen, human, duplicate replicates (AID 580;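 active = viability at or under a set limit in both replicates, limit being median viability minus 3 SD, cut at about 48% in these data, passing the limit was not always enough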;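 also: 100% = mean luminescence of untreated wells and 0% = no signal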); details: H69AR lung tumor cells viability, ATP luminescence, 72 h; at 10 µM; stronger effect = lower value
[3] = reversal of MRP1-mediated doxorubicin resistance, pilot screen, H69AR cells, doxorubicin co-treatment (AID 601;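 active = viability loss from added drug above about 55%, and viability with drug at most 40%, in both replicates, limit read from the data, passing the limit was not always enough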); details: CellTiter-Glo, 72 h, at 10 µM; for differential viability (reversal): stronger effect = higher value
[4] = 384-well plate pilot, post-Golgi transport modulator project, inhibition of yeast transport mutant growth (AID 636); details: absorbance 615 nm, about 18 h, stronger effect = higher value
[5] = growth suppression of yeast trafficking mutant, preliminary HTS, modulators of trafficking downstream of Golgi apparatus project, 1536-format plate, OD 615 nm (AID 637; in the data active = inhibition above about 30%); details: yeast transport mutant growth, absorbance 615 nm, 18 h; stronger effect = higher value
[6] = H69AR cells + 2 uM doxorubicin, measured here: viability with 2 uM doxorubicin, stronger effect = lower value
[7] = H69AR cells, compound alone cytotoxicity

| Structure (SMILES) | viability [1] | viability [2] | differential viability (reversal) ([3]; H69AR cells + 2 uM doxorubicin) | viability [3, 6] [%] | viability [3, 7] [%] | inhibition [4] | inhibition [5] |
| --- | --- | --- | --- | --- | --- | --- | --- |
| COc1cccc(-c2cc(C(F)(F)F)n3nc(N)nc3n2)c1 | 92.3% (inactive) | 88.9% (inactive) | -2.71% (inactive) | 91.6 | 88.9 | -0.53% (inactive) | 10.3% (inactive) |
| COc1ccc(-c2noc(CCC(=O)Nc3nc4ccccc4s3)n2)cc1 | 88.2% (inactive) | 88.1% (inactive) | -3.04% (inactive) | 91.1 | 88.1 | 2.21% (inactive) | 7.46% (inactive) |
| O=C(Nc1ccc(S(=O)(=O)Nc2ccc(Cl)cc2)cc1)C1CCCO1 (configuration not stated) | 62% (inactive) | 90.2% (inactive) | 0.92% (inactive) | 89.3 | 90.2 | -6% (inactive) | -5.4% (inactive) |
| Cc1cccc(NCc2ccccc2O)c1 | 76.1% (inactive) | 94.6% (inactive) | 5.33% (inactive) | 89.2 | 94.6 | -0.13% (inactive) | -5.87% (inactive) |
| COc1cc2c(OC)cccc2cc1C(=O)O | 95% (inactive) | 88.2% (inactive) | 2.57% (inactive) | 85.7 | 88.2 | -1.32% (inactive) | 12.1% (inactive) |
| CCc1ccc(NC(=O)c2cccnc2)cc1 | 95.9% (inactive) | 105% (inactive) | 23.7% (inactive) | 81.7 | 105 | -7.2% (inactive) | -3.02% (inactive) |
| CCc1cc2c(NCCC(=O)O)nc(C)nc2s1 | 89.2% (inactive) | 75.5% (inactive) | -12.1% (inactive) | 87.6 | 75.5 | 0.65% (inactive) | 13.3% (inactive) |
| O=C(CN1C(=O)COc2ccccc21)NCCN1CCc2ccccc2C1 | 79.1% (inactive) | 92.9% (inactive) | -3.52% (inactive) | 96.4 | 92.9 | -4.68% (inactive) | -1.59% (inactive) |
| CN(C)S(=O)(=O)c1cccc(C(=O)Nc2cccnc2)c1 | 83.9% (inactive) | 89.5% (inactive) | 7.48% (inactive) | 82 | 89.5 | -4.93% (inactive) | 1.43% (inactive) |
| Cc1nc(C)c(C(=O)OCC(=O)N2CCN(c3ccccc3)CC2)s1 | 108% (inactive) | 95.8% (inactive) | 7.64% (inactive) | 88.1 | 95.8 | -4.55% (inactive) | 4.29% (inactive) |
| Cc1ccc(Cn2ccc(NC(=O)c3noc4c3CCCC4)n2)cc1 | 101% (inactive) | 112% (inactive) | 23.6% (inactive) | 88.6 | 112 | -3.25% (inactive) | 2.86% (inactive) |
| CCOc1ccc(OCC)c(NC(=O)C2CCN(c3ncccn3)CC2)c1 | 105% (inactive) | 86.1% (inactive) | -12.5% (inactive) | 98.5 | 86.1 | -3.47% (inactive) | -2.06% (inactive) |
| COCCn1nnnc1C(C(C)C)N(Cc1cccnc1)Cc1ccccc1Cl (configuration not stated) | 96.4% (inactive) | 83.8% (inactive) | 34.7% (inactive) | 49 | 83.8 | -2.34% (inactive) | 2.06% (inactive) |
| Cc1cc(/N=C/N(C)C)on1 | 82.4% (inactive) | 93.7% (inactive) | 12% (inactive) | 81.7 | 93.7 | -4.94% (inactive) | 2.06% (inactive) |
| CCCOc1ccc(C2C(C(=O)c3ccc(C)o3)=C(O)C(=O)N2Cc2cccnc2)cc1 (configuration not stated) | 110% (inactive) | 97.8% (inactive) | 3.76% (inactive) | 94 | 97.8 | -5.79% (inactive) | 1.75% (inactive) |
| CN(C)c1cccc(N=C2C=C(N3CCOCC3)CC(C)(C)C2)c1 | 106% (inactive) | 91.8% (inactive) | -1.85% (inactive) | 93.7 | 91.8 | -1.04% (inactive) | -8.41% (inactive) |
| CCn1c(=N)n(CC(=O)C23CC4CC(CC(C4)C2)C3)c2ccccc21 | 4.87% (active) | 83.1% (inactive) | -0.145% (inactive) | 83.2 | 83.1 | -5.27% (inactive) | 15.3% (inactive) |
| CCOc1ccc(CNc2ccc3c(c2)ncn3C)cc1 | 106% (inactive) | 93.2% (inactive) | 3.64% (inactive) | 89.5 | 93.2 | -3.73% (inactive) | -6.83% (inactive) |
| CCOC(=O)C1=C(CC)Nc2ccccc2N=C1NC(=O)Nc1ccccc1OC | 50.5% (inactive) | 74% (inactive) | -0.52% (inactive) | 74.5 | 74 | 0.52% (inactive) | 1.11% (inactive) |
| Cc1ccc(NC(=O)COc2nc(C)cs2)cc1 | 97.5% (inactive) | 91.5% (inactive) | 3.88% (inactive) | 87.6 | 91.5 | -3.64% (inactive) | 2.7% (inactive) |
| COc1cccc(/C(O)=C2/C(=O)C(=O)N(CCN3CCOCC3)C2c2cccnc2)c1 (configuration not stated) | 98.9% (inactive) | 93.6% (inactive) | 0.755% (inactive) | 92.8 | 93.6 | 2.99% (inactive) | -3.02% (inactive) |

| Structure (SMILES) | viability [1] | viability [2] | differential viability (reversal) ([3]; H69AR cells + 2 uM doxorubicin) | viability [3, 6] [%] | viability [3, 7] [%] | inhibition [4] | inhibition [5] |
| --- | --- | --- | --- | --- | --- | --- | --- |
| CN(C)C(CNc1nnnn1-c1ccccc1)c1ccco1 (configuration not stated) | 79.2% (inactive) | 77.4% (inactive) | 5% (inactive) | 72.4 | 77.4 | -3.77% (inactive) | 1.11% (inactive) |
| CCCCn1c(NC(=O)CC)c(C#N)c2nc3ccccc3nc21 | 77.4% (inactive) | 81.9% (inactive) | 2.13% (inactive) | 79.8 | 81.9 | -6.67% (inactive) | -2.38% (inactive) |
| CC1(C)NC(=O)N(CCOc2cccc(Cl)c2Cl)C1=O | 98.7% (inactive) | 102% (inactive) | 14.6% (inactive) | 87.5 | 102 | -5.2% (inactive) | 10.2% (inactive) |
| CC(=O)Nc1ccc(NC(=O)c2ccccc2N(C)S(C)(=O)=O)cc1 | 101% (inactive) | 94.9% (inactive) | 3.22% (inactive) | 91.7 | 94.9 | -6.71% (inactive) | -0.79% (inactive) |
| CCCSc1nnc(-c2ccccc2NC(=O)CC)c(=O)[nH]1 | 99.4% (inactive) | 103% (inactive) | 14.4% (inactive) | 88.1 | 103 | -5.87% (inactive) | 3.97% (inactive) |
| O=C(c1ccncc1)N1CCN(C(=O)c2cccs2)CC1 | 103% (inactive) | 94.6% (inactive) | 5.42% (inactive) | 89.1 | 94.6 | -1.73% (inactive) | -2.38% (inactive) |
| CSc1nsc(SCC(=O)N2CCc3ccccc32)n1 | 98.6% (inactive) | 96.8% (inactive) | 4.61% (inactive) | 92.2 | 96.8 | -6.05% (inactive) | 3.33% (inactive) |
| c1ccc(-c2nn3nnnc3c3ccccc23)cc1 | 105% (inactive) | 90.8% (inactive) | 0.43% (inactive) | 90.3 | 90.8 | -1.04% (inactive) | 0.79% (inactive) |
| Nc1nc(SCc2ccc(Cl)cc2Cl)n[nH]1 | 85.8% (inactive) | 92.5% (inactive) | 4.17% (inactive) | 88.3 | 92.5 | -7.47% (inactive) | 0.79% (inactive) |
| c1ccc2c3nnc4n(c-3nc2c1)CCCS4 | 94% (inactive) | 104% (inactive) | 11.4% (inactive) | 92.7 | 104 | -1.32% (inactive) | 4.6% (inactive) |
| c1ccc2c(c1)c1c3n2CCNC3CCC1 (configuration not stated) | 91.1% (inactive) | 91.4% (inactive) | 4.74% (inactive) | 86.7 | 91.4 | -4.13% (inactive) | 0% (inactive) |
| C/C(Cl)=C\Cn1c(Nc2ccc(C)cc2)nc2c1c(=O)n(C)c(=O)n2C | 77.5% (inactive) | 72.1% (inactive) | -11.2% (inactive) | 83.2 | 72.1 | -1.04% (inactive) | 1.75% (inactive) |
| CCOc1ccccc1Nc1nc2ccccc2[nH]1 | 92.7% (inactive) | 94.2% (inactive) | 1.97% (inactive) | 92.3 | 94.2 | 0.91% (inactive) | -6.03% (inactive) |
| COc1ccccc1CN(Cc1nc2ccccc2c(=O)[nH]1)C(=O)Nc1ccccc1 | 89.4% (inactive) | 86.6% (inactive) | -3.29% (inactive) | 89.9 | 86.6 | -4.61% (inactive) | -4.13% (inactive) |
| COc1cccc(CN(C(=O)c2cc3ccccc3oc2=O)C2CC2)c1 | 99.1% (inactive) | 102% (inactive) | 5.67% (inactive) | 96.1 | 102 | -0.13% (inactive) | 0% (inactive) |
| O=C(CN1CCOCC1)Nc1cccc(C(=O)Nc2cccc(C(F)(F)F)c2)c1 | 95.5% (inactive) | 101% (inactive) | 8.35% (inactive) | 92.4 | 101 | -0.26% (inactive) | 0% (inactive) |
| O=C(Nc1ccc(S(=O)(=O)NCCc2ccccc2)cc1)c1ccc(Br)o1 | 72.4% (inactive) | 108% (inactive) | 16.8% (inactive) | 91.5 | 108 | -1.32% (inactive) | -6.35% (inactive) |
| Cc1cc(NC(=O)COc2ncnc3sc(C)c(C)c23)no1 | 97.6% (inactive) | 89.8% (inactive) | 3.08% (inactive) | 86.7 | 89.8 | -3.77% (inactive) | 5.56% (inactive) |
| S=c1[nH]nc(COc2ccccc2)n1C1CCCCC1 | 89.5% (inactive) | 81.6% (inactive) | 22.4% (inactive) | 59.2 | 81.6 | -0.39% (inactive) | 6.35% (inactive) |
| CCC(C)c1ccc(NC(=O)C2CC2)cc1 (configuration not stated) | 88.6% (inactive) | 90.3% (inactive) | 9.41% (inactive) | 80.9 | 90.3 | -1.82% (inactive) | 2.06% (inactive) |
